Results as given in ChEMBL document CHEMBL3108710, “Discovery of a novel class of dimeric Smac mimetics as potent IAP antagonists resulting in a clinical candidate for the treatment of cancer (AZD5582)” (J Med Chem, 2013).
Values after ≈ are worked out from the molar mass of the structure shown. Active and inactive are the calls of the source. No cut-off for these calls is given here.

Tests used:
[1] = target: T1, Baculoviral IAP repeat-containing protein 2 (Homo sapiens, UniProt Q13490); test: Binding affinity to cIAP1 in human MDA-MB-231 cells assessed as induction of protein degradation after 1 hr by ELISA; type: cell-based
T1 sequence (Q13490 whole entry): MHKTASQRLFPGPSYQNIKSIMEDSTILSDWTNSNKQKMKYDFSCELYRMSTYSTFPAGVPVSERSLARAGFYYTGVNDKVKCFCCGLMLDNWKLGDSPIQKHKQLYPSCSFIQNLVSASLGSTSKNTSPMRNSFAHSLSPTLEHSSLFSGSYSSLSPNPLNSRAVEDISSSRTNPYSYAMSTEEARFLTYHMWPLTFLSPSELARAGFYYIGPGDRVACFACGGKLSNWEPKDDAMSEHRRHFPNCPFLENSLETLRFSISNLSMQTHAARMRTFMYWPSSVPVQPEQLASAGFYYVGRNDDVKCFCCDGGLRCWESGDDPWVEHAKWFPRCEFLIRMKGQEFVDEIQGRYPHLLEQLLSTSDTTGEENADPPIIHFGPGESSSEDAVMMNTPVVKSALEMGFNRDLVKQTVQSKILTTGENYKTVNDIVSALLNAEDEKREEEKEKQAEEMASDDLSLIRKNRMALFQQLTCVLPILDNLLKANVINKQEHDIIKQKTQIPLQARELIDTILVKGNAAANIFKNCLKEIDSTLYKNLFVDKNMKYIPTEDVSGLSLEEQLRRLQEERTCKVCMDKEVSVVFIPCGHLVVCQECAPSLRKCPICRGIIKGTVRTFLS

MDA-MB-231 = test: Antiproliferative activity against human MDA-MB-231 cells assessed as growth inhibition after 48 hrs by Alamar Blue assay; type: functional; conditions: MDA-MB-231, 48 h
[2] = target: E3 ubiquitin-protein ligase XIAP (Homo sapiens, UniProt P98170); test: Displacement of AbuRPFK-5FAM from GST-tagged XIAP BIR3 domain (N252 to E350) (unknown origin) after 20 mins by fluorescence polarization assay
E3 ubiquitin-protein ligase XIAP, sequence (P98170 whole entry, the tested form may be a part): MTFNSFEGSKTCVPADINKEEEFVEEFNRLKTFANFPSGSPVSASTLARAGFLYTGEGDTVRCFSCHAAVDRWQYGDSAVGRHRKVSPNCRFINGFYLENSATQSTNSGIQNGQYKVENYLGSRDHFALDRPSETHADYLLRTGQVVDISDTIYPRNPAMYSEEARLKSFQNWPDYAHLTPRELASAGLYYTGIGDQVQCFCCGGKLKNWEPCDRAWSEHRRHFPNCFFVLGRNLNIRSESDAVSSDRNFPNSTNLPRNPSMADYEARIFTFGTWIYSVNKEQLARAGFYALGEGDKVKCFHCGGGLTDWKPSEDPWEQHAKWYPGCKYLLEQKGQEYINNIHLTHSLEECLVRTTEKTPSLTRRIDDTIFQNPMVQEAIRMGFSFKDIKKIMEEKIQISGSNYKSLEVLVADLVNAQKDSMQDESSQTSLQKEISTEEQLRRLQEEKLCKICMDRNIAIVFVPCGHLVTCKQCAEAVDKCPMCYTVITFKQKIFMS
Outline: (§1)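 Competitive fluorescence polarization binding assay. Measures displacement of a 5-carboxyfluorescein-tagged synthetic peptide from the AVPI groove of the isolated BIR domain.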

[3] = target: T1, Baculoviral IAP repeat-containing protein 2; test: Displacement of AbuRPFK-5FAM from GST-tagged cIAP1 BIR3 domain (L250 to G350) (unknown origin) after 20 mins by fluorescence polarization assay; outline: as §1
[4] = Aqueous equilibrium solubility of compound in phosphate buffer at pH 7.4 after 24 hrs by HPLC-UV analysis; type: physicochemical
[5] = Fraction unbound in human plasma at 10 uM by equilibrium dialysis method; type: ADME, cell-free
[6] = Elimination half life in Han Wistar rat at 0.2 mg/kg, iv by LC-MS/MS analysis; type: ADME, organism-based; parameters: dose 0.2 mg/kg, route intravenous; conditions: in vivo, read-out: beta t1/2 (converted)
Outline: (§2)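 Rat PK after a single intravenous bolus. Parameters derived from plasma levels: total plasma clearance, steady-state volume of distribution, half-life and AUC.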

[7] = Total plasma clearance in Han Wistar rat at 0.2 mg/kg, iv by LC-MS/MS analysis; type: ADME, organism-based; parameters: dose 0.2 mg/kg, route intravenous; outline: as §2
[8] = AUC in Han Wistar rat at 0.2 mg/kg, iv by LC-MS/MS analysis; type: ADME, organism-based; parameters: dose 0.2 mg/kg, route intravenous; conditions: plasma; outline: as §2
[9] = Volume of distribution at steady state in Han Wistar rat at 0.2 mg/kg, iv by LC-MS/MS analysis; type: ADME, organism-based; parameters: dose 0.2 mg/kg, route intravenous; conditions: in vivo, read-out: Vdss; outline: as §2

| Compound | EC50 [1] [nM] | GI50 (MDA-MB-231) [nM] | also measured |
| --- | --- | --- | --- |
| CN[C@@H](C)C(=O)N[C@H](C(=O)N1CCC[C@H]1C(=O)N[C@H]1c2ccccc2C[C@H]1OCC#CC#CCO[C@@H]1Cc2ccccc2[C@@H]1NC(=O)[C@@H]1CCCN1C(=O)[C@@H](NC(=O)[C@H](C)NC)C1CCNCC1)C1CCNCC1 | > 370 | > 370 | – |
| C#CCO[C@H]1CCc2ccccc2[C@@H]1NC(=O)[C@@H]1CCCN1C(=O)[C@@H](NC(=O)[C@H](C)NC)C(C)(C)C | 10 | 45 | IC50 [2]: 95 nM; IC50 [3]: 14 nM |
| CN[C@@H](C)C(=O)N[C@H](C(=O)N1[C@H](C(=O)N[C@H]2c3ccccc3C[C@H]2OCC#CC#CCO[C@@H]2Cc3ccccc3[C@@H]2NC(=O)[C@@H]2C[C@@H]3C[C@@H]3N2C(=O)[C@@H](NC(=O)[C@H](C)NC)C2CCCCC2)C[C@@H]2C[C@@H]21)C1CCCCC1 | 0.1 | 0.1 | solubility thermodynamic at 24 h [4]: 48 µM (≈ 49.9 µg/mL); fraction unbound at 10 µM [5]: < 0.01 |
| CN[C@@H](C)C(=O)N[C@H](C(=O)N1CSC[C@H]1C(=O)N[C@H]1c2ccccc2C[C@H]1OCC#CC#CCO[C@@H]1Cc2ccccc2[C@@H]1NC(=O)[C@@H]1CSCN1C(=O)[C@@H](NC(=O)[C@H](C)NC)C(C)(C)C)C(C)(C)C | 0.5 | 0.1 | solubility thermodynamic at 24 h [4]: 268 µM (≈ 268 µg/mL); fraction unbound at 10 µM [5]: 0.107 |
| CN[C@@H](C)C(=O)N[C@H](C(=O)N1CCC[C@H]1C(=O)N[C@H]1c2ccccc2C[C@H]1OCC#CC#CCO[C@@H]1Cc2ccccc2[C@@H]1NC(=O)[C@@H]1CCCN1C(=O)[C@@H](NC(=O)[C@H](C)NC)C1CCN(C(C)=O)CC1)C1CCN(C(C)=O)CC1 | > 370 | 76 | – |
| CN[C@@H](C)C(=O)N[C@H](C(=O)N1CCC[C@H]1C(=O)N[C@@H]1CCN(CC#CC#CCN2CC[C@@H](NC(=O)[C@@H]3CCCN3C(=O)[C@@H](NC(=O)[C@H](C)NC)C3CCCCC3)c3ccccc32)c2ccccc21)C1CCCCC1 | 0.2 | 0.1 | half-life [6]: 36 min; clearance [7]: 68 mL/min/kg; AUC [8]: 40 ng·h/mL; Vd [9]: 1.2 L/kg |
| CN[C@@H](C)C(=O)N[C@H](C(=O)N1CCC[C@H]1C(=O)N[C@H]1c2ccccc2C[C@H]1NC(=O)CCCCCCCCC(=O)N[C@@H]1Cc2ccccc2[C@@H]1NC(=O)[C@@H]1CCCN1C(=O)[C@@H](NC(=O)[C@H](C)NC)C1CCCCC1)C1CCCCC1 | 3 | 0.2 | inhibition [3]: Active |
| CN[C@@H](C)C(=O)N[C@H](C(=O)N1CCC[C@H]1C(=O)N[C@H]1c2ccccc2CC[C@H]1OCC#CC#CCO[C@@H]1CCc2ccccc2[C@@H]1NC(=O)[C@@H]1CCCN1C(=O)[C@@H](NC(=O)[C@H](C)NC)C(C)(C)C)C(C)(C)C | 0.2 | 0.1 | solubility thermodynamic at 24 h [4]: > 1000 µM; half-life [6]: 30 min; clearance [7]: 111 mL/min/kg; AUC [8]: 30 ng·h/mL; Vd [9]: 1.9 L/kg |
| CN[C@@H](C)C(=O)N[C@H](C(=O)N1CCC[C@H]1C(=O)N[C@H]1c2ccccc2C[C@H]1OCC#CC#CCO[C@@H]1Cc2ccccc2[C@@H]1NC(=O)[C@@H]1CCCN1C(=O)[C@@H](NC(=O)[C@H](C)NC)C1CCN(CCO)CC1)C1CCN(CCO)CC1 | > 370 | > 370 | – |
| C#CCO[C@H]1CCc2ccccc2[C@H]1NC(=O)[C@@H]1CCCN1C(=O)[C@@H](NC(=O)[C@H](C)NC)C(C)(C)C | 126 | 192 | IC50 [2]: 600 nM; IC50 [3]: 40 nM |
| CN[C@@H](C)C(=O)N[C@H](C(=O)N1CCC[C@H]1C(=O)N[C@H]1c2ccccc2CC[C@@H]1OCC#CC#CCO[C@H]1CCc2ccccc2[C@@H]1NC(=O)[C@@H]1CCCN1C(=O)[C@@H](NC(=O)[C@H](C)NC)C(C)(C)C)C(C)(C)C | 0.6 | 0.3 | – |
| CN[C@@H](C)C(=O)N[C@@H](CCCCN)C(=O)N1CCC[C@H]1C(=O)N[C@H]1c2ccccc2C[C@H]1OCC#CC#CCO[C@@H]1Cc2ccccc2[C@@H]1NC(=O)[C@@H]1CCCN1C(=O)[C@H](CCCCN)NC(=O)[C@H](C)NC | > 370 | > 370 | – |
| CN[C@@H](C)C(=O)N[C@H](C(=O)N1CCC[C@H]1C(=O)N[C@H]1c2ccccc2C[C@@H]1OCC#CC#CCO[C@H]1Cc2ccccc2[C@@H]1NC(=O)[C@@H]1CCCN1C(=O)[C@@H](NC(=O)[C@H](C)NC)C1CCCCC1)C1CCCCC1 | 0.2 | < 0.1 | – |
| CN[C@@H](C)C(=O)N[C@H](C(=O)N1CC=C[C@H]1C(=O)N[C@H]1c2ccccc2C[C@H]1OCC#CC#CCO[C@@H]1Cc2ccccc2[C@@H]1NC(=O)[C@@H]1C=CCN1C(=O)[C@@H](NC(=O)[C@H](C)NC)C1CCCCC1)C1CCCCC1 | 0.3 | 0.1 | solubility thermodynamic at 24 h [4]: 77 µM (≈ 77.9 µg/mL); fraction unbound at 10 µM [5]: 0.029 |
| CN[C@@H](C)C(=O)N[C@H](C(=O)N1CCC[C@H]1C(=O)NC1(C(=O)NCC#CC#CCNC(=O)C2(NC(=O)[C@@H]3CCCN3C(=O)[C@@H](NC(=O)[C@H](C)NC)C3CCCCC3)Cc3ccccc3C2)Cc2ccccc2C1)C1CCCCC1 | 5 | 13 | – |
| CN[C@@H](C)C(=O)N[C@H](C(=O)N1CCC[C@H]1C(=O)N[C@H]1c2ccccc2C[C@H]1OCC#CC#CCO[C@@H]1Cc2ccccc2[C@@H]1NC(=O)[C@@H]1CCCN1C(=O)[C@@H](NC(=O)[C@H](C)NC)C(C)C)C(C)C | 2 | 0.4 | half-life [6]: 96 min; clearance [7]: 44 mL/min/kg; AUC [8]: 76 ng·h/mL; Vd [9]: 2.3 L/kg |
| CN[C@@H](C)C(=O)N[C@H](C(=O)N1CCC[C@H]1C(=O)N[C@H]1c2ccccc2C[C@H]1NC(=O)c1ccc(-c2ccc(C(=O)N[C@@H]3Cc4ccccc4[C@@H]3NC(=O)[C@@H]3CCCN3C(=O)[C@@H](NC(=O)[C@H](C)NC)C3CCCCC3)cc2)cc1)C1CCCCC1 | 15 | 0.6 | inhibition [3]: Active |
| C#CCO[C@@H]1CCc2ccccc2[C@@H]1NC(=O)[C@@H]1CCCN1C(=O)[C@@H](NC(=O)[C@H](C)NC)C(C)(C)C | 4 | 16 | IC50 [2]: 19 nM; IC50 [3]: 10 nM |
| C#CCO[C@@H]1CCc2ccccc2[C@H]1NC(=O)[C@@H]1CCCN1C(=O)[C@@H](NC(=O)[C@H](C)NC)C(C)(C)C | > 370 | 2190 | IC50 [2]: 1310 nM; IC50 [3]: 290 nM |
| CN[C@@H](C)C(=O)N[C@H](C(=O)N1CCC[C@H]1C(=O)N[C@@H]1c2ccccc2CC[C@H]1OCC#CC#CCO[C@@H]1CCc2ccccc2[C@H]1NC(=O)[C@@H]1CCCN1C(=O)[C@@H](NC(=O)[C@H](C)NC)C(C)(C)C)C(C)(C)C | 2 | 61 | – |
| CN[C@@H](C)C(=O)N[C@H](C(=O)N1CCC[C@H]1C(=O)N[C@@H]1c2ccccc2CC[C@@H]1OCC#CC#CCO[C@H]1CCc2ccccc2[C@H]1NC(=O)[C@@H]1CCCN1C(=O)[C@@H](NC(=O)[C@H](C)NC)C(C)(C)C)C(C)(C)C | 4 | 97 | – |
| CN[C@@H](C)C(=O)N[C@H](C(=O)N1CSC2(CC2)[C@H]1C(=O)N[C@H]1c2ccccc2C[C@H]1OCC#CC#CCO[C@@H]1Cc2ccccc2[C@@H]1NC(=O)[C@H]1N(C(=O)[C@@H](NC(=O)[C@H](C)NC)C2CCCCC2)CSC12CC2)C1CCCCC1 | 0.6 | < 0.1 | solubility thermodynamic at 24 h [4]: < 1 µM; fraction unbound at 10 µM [5]: < 0.01 |
| CN[C@@H](C)C(=O)N[C@H](C(=O)N1CSC[C@H]1C(=O)N[C@H]1c2ccccc2C[C@H]1OCC#CC#CCO[C@@H]1Cc2ccccc2[C@@H]1NC(=O)[C@@H]1CSCN1C(=O)[C@@H](NC(=O)[C@H](C)NC)C1CCCCC1)C1CCCCC1 | 0.2 | 0.1 | solubility thermodynamic at 24 h [4]: < 1 µM; fraction unbound at 10 µM [5]: 0.011 |
